Results taken from ChEMBL document CHEMBL1154792, “chi-Conopeptide pharmacophore development: toward a novel class of norepinephrine transporter inhibitor (Xen2174) for pain” (J Med Chem, 2009).
Calls of active or inactive are those of the source.

What was measured:
Rattus norvegicus [1] = species: Rattus norvegicus; assay: Toxicity in CCI rat pain model assessed as side effects; type: organism-based; details: in vivo
Summary of the method: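 Rats with unilateral sciatic chronic constriction injury received a single intrathecal bolus via an implanted cannula 14 days after surgery, with morphine and vehicle as comparators. Compound-related behavioural observations were recorded alongside von Frey paw-withdrawal testing. Three animals per analogue.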

Rattus norvegicus [2] = assay: Antiallodynic activity in CCI rat pain model assessed as efficayin ipsilateral hind paw withdrawal threshold at 0.2 nM, iv; type: functional, organism-based
Summary of the method: (§1)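 Unilateral chronic constriction injury of the sciatic nerve in rats. At 14 days post-surgery, a single bolus was given via a chronically implanted intrathecal cannula; morphine and vehicle were comparators. Mechanical allodynia was measured with calibrated von Frey filaments as paw withdrawal threshold in the ipsilateral hindpaw, relative to the pre-dose value. Three animals per analogue; dose chosen from NET potency.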

COS-7 [3] = assay: (§2) Displacement of [3H]nisoxetine from rat NET expressed in COS7 cells; type: cell-based
[4] = molecular target: T1, Sodium-dependent noradrenaline transporter (Homo sapiens, UniProt P23975); assay: Displacement of [3H]nisoxetine from human NET expressed in COS7 cells; type: cell-based; details: for Activity: COS-7
T1 sequence (P23975 whole entry): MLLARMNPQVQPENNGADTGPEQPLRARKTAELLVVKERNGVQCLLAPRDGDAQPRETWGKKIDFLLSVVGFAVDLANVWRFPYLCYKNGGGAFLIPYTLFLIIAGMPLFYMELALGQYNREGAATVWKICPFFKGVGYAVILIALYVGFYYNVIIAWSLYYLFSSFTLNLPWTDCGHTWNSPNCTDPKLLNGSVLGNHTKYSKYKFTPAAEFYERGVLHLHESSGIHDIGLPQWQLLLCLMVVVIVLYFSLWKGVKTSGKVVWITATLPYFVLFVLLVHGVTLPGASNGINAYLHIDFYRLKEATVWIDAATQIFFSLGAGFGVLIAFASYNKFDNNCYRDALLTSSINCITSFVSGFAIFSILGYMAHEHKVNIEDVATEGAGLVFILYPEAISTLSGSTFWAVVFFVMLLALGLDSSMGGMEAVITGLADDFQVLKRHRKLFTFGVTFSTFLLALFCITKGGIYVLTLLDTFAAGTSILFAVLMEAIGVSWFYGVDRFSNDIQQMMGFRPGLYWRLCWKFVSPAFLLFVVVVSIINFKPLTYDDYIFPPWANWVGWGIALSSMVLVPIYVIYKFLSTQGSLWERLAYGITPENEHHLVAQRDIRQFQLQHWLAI
Summary of the method: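 Membranes from COS-7 cells transfected with human NET were incubated with [3H]nisoxetine (4.3 nM) with or without peptide (1 nM to 100 μM, triplicate) for 1 h at RT. Filter-retained radioactivity was counted by liquid scintillation, and values are given as pIC50. Data are means of 2–5 experiments in triplicate; peptide concentration was set by calibrated HPLC at 214 nm.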

[5] = as §2; type: cell-based; details: cos-7
[6] = molecular target: T1, Sodium-dependent noradrenaline transporter; assay: Inhibition of human NET expressed in COS7 cells assessed as inhibition of [3H]norepinephrine uptake at 1 uM; type: cell-based; details: COS-7
Rattus norvegicus [7] = assay: Antiallodynic activity in CCI rat pain model assessed as efficayin ipsilateral hind paw withdrawal threshold at 1 nM, iv after 3 hrs; type: functional, organism-based; summary of the method: as §1
COS-7 [8] = assay: Inhibition of rat NET expressed in COS7 cells assessed as inhibition of [3H]norepinephrine uptake; type: cell-based
[9] = molecular target: T1, Sodium-dependent noradrenaline transporter; details: COS-7

CC(C)C[C@@H]1NC(=O)[C@H](CCCCN)NC(=O)[C@H](Cc2ccc(O)cc2)NC(=O)CNC(=O)[C@@H]2CSSC[C@H](NC1=O)C(=O)N[C@@H](Cc1cnc[nH]1)C(=O)N1CC[C@H](O)[C@H]1C(=O)N[C@H](C(=O)O)CSSC[C@H](NC(=O)[C@@H](NC(=O)CNC(=O)[C@H](CC(N)=O)NC(=O)[C@@H](N)CCc1ccccc1)C(C)C)C(=O)N2
Activity (Rattus norvegicus [1]): Toxic | Activity (Rattus norvegicus [2]): Active

CC(C)C[C@@H]1NC(=O)[C@H](CCCCN)NC(=O)[C@H](Cc2ccc(O)cc2)NC(=O)CNC(=O)[C@@H]2CSSC[C@H](NC1=O)C(=O)N[C@@H](Cc1cnc[nH]1)C(=O)N1Cc3ccccc3C[C@H]1C(=O)N[C@H](C(=O)O)CSSC[C@H](NC(=O)[C@@H](NC(=O)CNC(=O)[C@@H]1CCC(=O)N1)C(C)C)C(=O)N2
Activity (COS-7 [3]): Active | Activity [4]: Active

CC(C)C[C@@H]1NC(=O)[C@H](CCCCN)NC(=O)[C@H](Cc2ccc(O)cc2)NC(=O)CNC(=O)[C@@H]2CSSC[C@H](NC1=O)C(=O)N[C@@H](Cc1cnc[nH]1)C(=O)N[C@H](CCC(=O)O)C(=O)N[C@H](C(=O)O)CSSC[C@H](NC(=O)[C@@H](NC(=O)CNC(=O)[C@@H]1CCC(=O)N1)C(C)C)C(=O)N2
Activity (COS-7 [3]): Active | Activity [4]: Active

CC(C)C[C@@H]1NC(=O)[C@H](CCCCN)NC(=O)[C@H](Cc2ccc(O)cc2)NC(=O)CNC(=O)[C@@H]2CSSC[C@H](NC1=O)C(=O)N[C@@H](Cc1cnc[nH]1)C(=O)N1CC[C@H](O)[C@H]1C(=O)N[C@H](C(=O)O)CSSC[C@H](NC(=O)[C@@H](NC(=O)CNC(=O)[C@@H]1CCC(=O)N1)C(C)C)C(=O)N2
pIC50 [5]: 6.67 | IC50 [4]: 0.182 µM | Activity [6]: Active | Activity (Rattus norvegicus [1]): Toxic | Activity (Rattus norvegicus [7]): Active | logEC50 (COS-7 [8]): -6.67 | logEC50 [9]: -6.74

CC(C)C[C@@H]1NC(=O)[C@H](CCCCN)NC(=O)[C@H](Cc2ccc(O)cc2)NC(=O)CNC(=O)[C@@H]2CSSC[C@H](NC1=O)C(=O)N[C@@H](Cc1cnc[nH]1)C(=O)N[C@H](CCCCN)C(=O)N[C@H](C(=O)O)CSSC[C@H](NC(=O)[C@@H](NC(=O)CNC(=O)[C@@H]1CCC(=O)N1)C(C)C)C(=O)N2
Activity (COS-7 [3]): Active | Activity [4]: Active
